# High-throughput results from PubChem.
# Runt-SMMHC FRET = inhibitors of human RUNX1 Runt domain binding to CBFb-SMMHC. 220,000 tested, 0.74% active. Q01196+Q13951. Cerulean-Runt/Venus-CBFb-SMMHC FRET ratio 530/480, 1 h. inhibition, % at 20 µM. AID 1434;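 active = mean inhibition across duplicate retests at 20 µM reaching about 50%, limit read from the data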;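 note: 0% = DMSO wells and 100% = wells with excess untagged CBFb-SMMHC; inhibitors lower the FRET ratio by blocking Runt binding to CBFb-SMMHC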
# Target sequence (Q01196 whole entry, looked up, the tested form may be a part): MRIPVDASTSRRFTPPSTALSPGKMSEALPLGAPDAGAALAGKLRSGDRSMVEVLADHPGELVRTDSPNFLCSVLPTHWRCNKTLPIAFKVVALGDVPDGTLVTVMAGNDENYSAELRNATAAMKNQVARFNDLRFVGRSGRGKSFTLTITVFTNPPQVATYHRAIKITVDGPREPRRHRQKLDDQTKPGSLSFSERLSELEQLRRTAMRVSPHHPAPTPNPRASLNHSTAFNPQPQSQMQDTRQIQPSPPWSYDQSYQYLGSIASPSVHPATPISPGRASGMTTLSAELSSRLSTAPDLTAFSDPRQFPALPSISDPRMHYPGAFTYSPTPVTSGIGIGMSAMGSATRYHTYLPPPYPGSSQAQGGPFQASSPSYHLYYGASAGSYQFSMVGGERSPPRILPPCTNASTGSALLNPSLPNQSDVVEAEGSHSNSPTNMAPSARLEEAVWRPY
# Target sequence (Q13951 whole entry, looked up, the tested form may be a part): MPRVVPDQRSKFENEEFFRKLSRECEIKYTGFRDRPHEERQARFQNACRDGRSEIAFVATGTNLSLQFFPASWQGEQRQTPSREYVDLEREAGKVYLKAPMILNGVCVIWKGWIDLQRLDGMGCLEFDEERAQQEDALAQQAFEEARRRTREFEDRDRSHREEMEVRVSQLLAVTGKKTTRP
# RanGTP-Imp inh = inhibitors of RanGTP-importin-beta interaction, primary screen, biochemical, FRET, CFP-Ran, YFP-importin-beta, homogeneous; cell-free CFP-Ran/YFP-importin-beta FRET ratio; inhibition, % (test concentration not listed); 300,000 tested, 1.1% active;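 active = more than half of the replicate wells show a fall in the fluorescence ratio signal beyond about 16%, limit read from the data, passing the limit was not always enough; inconclusive = exactly half of the replicate wells pass the set limit; inactive = fewer than half of replicates pass the limit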;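 note: 0% = DMSO wells and 100% = Ran loaded with GDP instead of GTP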
# Hck-Nef inh = human Hck-Nef kinase inhibition. 220,000 tested, 0.68% active. P08631. inhibition, % at 20 µM. Recombinant Hck-YEEI plus Nef, Z-Lyte FRET kinase assay;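 active = Hck-Nef kinase inhibition above about 50%, limit read from the data; inactive = inhibition below that limit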;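 note: 0% = DMSO with Hck plus Nef and 100% = Hck alone without Nef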
# Runt-CBFb FRET = inhibitors of human RUNX1 Runt domain binding to CBFb; inhibition, % at 20 µM; Q01196+Q13951; Cerulean-Runt/Venus-CBFb FRET ratio 530/480, 1 h; 220,000 tested, 0.46% active;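 active = inhibition over about 50% at 20 µM in the single-dose screen, limit read from the data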;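 note: 0% = DMSO wells and 100% = excess unlabeled CBFb competitor control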
#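 Buffer or medium: Tris pH 7.5 buffer with BSA. Assay system: Cerulean-labeled Runt domain protein. Amount: each fluorescent fusion protein 100 nM. Read-out basis: loss of energy transfer signal. Incubation: 1 h compound exposure, room temperature. Probe or stimulus: Venus-CBFb binding partner, 100 nM. Detection: FRET, excitation 422 nm, emission at 530 and 480 nm.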
# TbHK1 inh = T. brucei hexokinase 1 inhibition; inhibition, % at 10 µM; 220,000 tested, 0.11% active; recombinant TbHK1, G6PDH-coupled NADH A340; AID 1430;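 active = inhibition of 50% or more in the single-dose primary screen; inactive = inhibition below 50%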
# p97 inhibitor = inhibitors of human p97 ATPase | 220,000 tested, 0.42% active | recombinant p97 ATPase, Kinase-Glo ATP luminescence, 3 h | P55072 | AID 1481 | inhibition, % at 8 µM; in the data active = inhibition above about 15%;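 note: 0% = DMSO vehicle and 100% = wells lacking enzyme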
# * hit, by the source's call; ? = inconclusive; nt = no result given. Rows were chosen to be rich in hits. Some 2.1% of all compounds tested hit in one or more screens of this group.
SMILES,Runt-SMMHC FRET,RanGTP-Imp inh,Hck-Nef inh,Runt-CBFb FRET,TbHK1 inh,p97 inhibitor
CC(C)COC(=O)/C(C#N)=C/c1c[nH]c2ccccc12,50.8*,2.3,2.4,24.2,0.8,-0.3
Cc1cccc2c1-c1sc(C(=O)Nc3nccs3)cc1CO2,24.7,22.3*,11.1,-20.4,-8.1,-2.8
Cc1onc(-c2c(F)cccc2Cl)c1C(=O)Nc1sc2c(c1C(N)=O)CCC2,0.7,60.6*,-0.6,3.1,6.6,0.1
CCSc1n[nH]c2nc3c(c(=O)n12)C1(CCCC1)Cc1ccccc1-3,62.0*,12.0,10.4,22.0,-7.6,1.6
CN1C(=O)C2(NC(=O)c3ccccc3N2C)c2ccccc21 (configuration not stated),-3.5,-3.2,28.7,-1.7,-9.0,2.4
CN(CC(=O)Nc1cccc(F)c1)C(=O)c1ccc(N2CCCCC2)c([N+](=O)[O-])c1,nt,0.4,nt,nt,nt,nt
COc1ccccc1NS(=O)(=O)c1cc(NC(=O)c2cccs2)ccc1N1CCCCC1,-3.4,3.8,3.3,-1.7,-1.4,-1.1
CCOC(=O)c1cc2c(=O)n3cccc(C)c3nc2n(Cc2ccccc2Cl)c1=N,65.0*,nt,nt,125.5*,nt,nt
O=C(/C=C/c1ccccc1)NCCc1c[nH]c2ccccc12,nt,0.2,nt,nt,nt,nt
CCC(=O)Nc1nn(CC(C)C)c2nc3ccc(C)cc3cc12,nt,23.6*,nt,nt,nt,nt
O=C(COc1coc(CN2CCc3ccccc3C2)cc1=O)N1CCOCC1,nt,-0.1,nt,nt,nt,nt
COc1cc([N+](=O)[O-])ccc1N/C=C/C(=O)c1cccs1,-6.4,26.5*,2.7,-48.3,-5.4,-6.3
COc1ccc(-n2[nH]c(C)cc2=O)cc1,-0.6,?,0.1,-3.1,-0.3,27.6*
CCCCN(CCCNC(=O)C1CCN(S(=O)(=O)CC)CC1)c1ccccc1,7.3,21.8*,0.0,1.9,-4.8,-4.6
COc1ccc(C2C3=C(CC(C)(C)CC3=O)Nc3c2c(=O)[nH]c(=O)n3Cc2ccccc2)cc1OC (configuration not stated),78.7*,87.7*,5.9,55.6*,-7.4,-4.4
Cc1nc2ccccc2c(=O)n1NC(=O)COc1ccccc1,-1.5,-4.8,-5.3,1.1,0.5,2.5
Cc1ccccc1/C=N/n1c(-c2cc(-c3ccccc3)n[nH]2)n[nH]c1=S,31.2,4.0,9.6,10.5,-17.2,-7.3
CNc1nc(-c2ccccc2)cc(C(F)(F)F)c1C#N,118.8,11.5,68.1*,24.3,3.5,-4.6
COc1cc(-c2nnc(SCc3cc(=O)oc4cc(O)c(O)cc34)o2)cc(OC)c1OC,58.7*,9.1,10.8,67.3*,-9.7,7.5
CCn1c(C)cc2c(c1=O)C(c1ccccc1)C(C(=O)OC)=C(N)O2 (configuration not stated),1.3,42.5*,2.9,-2.3,0.5,3.1
Cc1ccc(CNC(=O)c2ccc3c(=O)[nH]c4c(C(=O)NCC5CCCO5)sc(=S)n4c3c2)cc1 (configuration not stated),-26.4,3.0,56.6*,nt,-7.7,1.8
N#Cc1c(NC(=O)CSc2ncc(-c3ccccc3)n2CC2CCCO2)sc2c1CCCC2 (configuration not stated),72.9*,3.6,1.8,27.2,-8.4,-6.8
CCN1CCS/C1=C\C=C\C1=[N+](CC)CCS1,nt,6.4,-71.9,128.1*,7.6,4.7
Oc1c(Cl)cc(Cl)cc1/C=N/NC(=S)NC1CC2C=CC1C2 (configuration not stated),90.1*,9.0,-87.5,11.9,-9.4,1.2
O=c1oc2c(CN3CCOCC3)c(O)ccc2c2c1CCC2,54.1*,nt,85.5*,20.6,-34.4,2.8
SMILES,Runt-SMMHC FRET,RanGTP-Imp inh,Hck-Nef inh,Runt-CBFb FRET,TbHK1 inh,p97 inhibitor
CSc1nc(NCCOCCO)c2sc3nc(-c4ccco4)c4c(c3c2n1)CCC4,-20.3,?,81.1*,23.7,-6.7,9.2
CCN(C(=O)c1cc2c(=O)[nH]c3ccc(C)cc3c2s1)c1ccc(OC)cc1,-1.3,2.8,12.2,-2.4,-16.7,2.5
Cc1cccc(CN2CCc3c(OCC(=O)N4CCCc5ccccc54)cccc3C2=O)c1,2.4,21.9*,0.5,-3.7,-10.6,-1.8
O=c1[nH]c(-c2ccccc2)c(-c2ccccc2)o1,nt,-0.2,nt,nt,nt,nt
COc1cc2c(cc1OC)CN(CC(O)c1ccccc1)CC2 (configuration not stated),nt,26.9*,nt,nt,nt,nt
CCN(CC)S(=O)(=O)c1ccc(OCC(=O)NC(=O)c2ccccc2OC)c([N+](=O)[O-])c1,nt,-3.8,nt,nt,nt,nt
COc1ccc(CCC(=O)NCCS(=O)(=O)N2CCN(c3ccccc3OC)CC2)cc1,nt,4.9,nt,nt,nt,nt
CN1CCN(C(=O)c2ccc(-c3cccs3)s2)CC1,3.2,3.3,-6.2,0.9,-47.7,-0.9
CC1=NOC(=O)/C1=C/c1ccc(-c2ccc(Cl)cc2)o1,49.9,nt,1.5,31.4,11.1,3.1
COc1ccc(NC(=O)CCCC(=O)OCC(=O)c2cccc(OC)c2)cc1,nt,2.8,nt,nt,nt,nt
CC(OC(=O)/C(C#N)=C/c1ccc(N(C)C)cc1)C(=O)N(C)c1ccccc1 (configuration not stated),nt,92.2*,nt,nt,nt,nt
Oc1ccccc1/C=N/NC(=S)NC1CC2C=CC1C2 (configuration not stated),8.1,0.9,-22.4,3.3,-16.4,1.6
CCOc1ccc(NC(=S)NNC(=S)Nc2cccc(C(F)(F)F)c2)cc1,6.7,22.0*,2.1,18.9,-24.8,5.0
CCCCNc1nc2c(-c3ccccc3)nnn2c2ccccc12,-28.4,4.5,-19.1,0.5,-15.8,9.0
COC(=O)C(C)N1C(=O)S/C(=C\c2ccc(-c3ccc(C(=O)O)cc3C)o2)C1=O (configuration not stated),nt,17.3*,nt,nt,nt,nt
CCOc1ccc(C2C(C#N)=C(N)SC(N)=C2C#N)c(OCC)c1,31.7,18.9*,5.4,15.2,-12.8,0.6
COc1cc(-c2nc3cnccn3c2NC(C)(C)CC(C)(C)C)ccc1O,nt,-1.1,nt,nt,nt,nt
Cc1ccc2c(COC(=O)CC3Sc4ccccc4NC3=O)cc(=O)oc2c1C (configuration not stated),1.9,-1.8,2.7,-5.3,16.7,1.2
CCOc1ccc(NC(=O)/C(C#N)=C/c2cn(CC(=O)O)c3ccccc23)cc1,nt,3.3,nt,nt,nt,nt
Fc1ccc(N2CCN(c3cnc4ccccc4n3)CC2)cc1,nt,1.1,nt,nt,nt,nt
C=CCn1c(=N)c(C(=O)OCC)cc2c(=O)n3cccc(C)c3nc21,nt,nt,172.4*,nt,-6.3,4.6
CCCSc1nc2ccsc2c(=O)n1CC,1.3,1.9,28.4,-0.3,-2.4,2.9
CN1CCN(C(=O)c2ccc(CSc3nc4ccncc4n3Cc3ccc(F)cc3)cc2)CC1,6.7,?,-0.8,-0.6,-3.1,15.5*
O=C(COc1ccc(Br)cc1)Nc1ccccc1C(=O)NC1CC1,nt,-0.3,nt,nt,nt,nt
Cc1onc(-c2ccccc2)c1C(=O)Nc1sc2c(c1C(N)=O)CCC2,-4.0,50.8*,0.1,-0.6,-17.9,-1.6
CCOC(=O)c1[nH]c2ccccc2c1NC(=S)Nc1ccccc1C,-18.2,-2.6,31.2,15.6,-3.5,1.5
COC1CCN(Cc2c(C(=O)N3CCN(C4CCCCC4)CC3)nc3ccccn23)CC1,nt,103.9*,nt,nt,nt,nt
CC1(C)OC(=O)C(=Cc2ccc(-c3ccc(S(N)(=O)=O)cc3)o2)C(=O)O1,17.7,-2.2,58.0*,8.1,-12.0,7.2
